From PubChem
RGS4 act = RGS4 potentiation or activation; HEK293 M3R/inducible RGS4, carbachol calcium flux Fluo4; stronger effect = lower value; B-score at 10 µM; 0.92% of 310,000 active; AID 463111;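 active means B-score of the integrated calcium signal more than 4 SD below the library mean, with starting fluorescence not abnormally high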;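 further: negative B-score means reduced calcium response which marks RGS4 activation or potentiation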
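Also added: carbachol at ECmax as muscarinic agonist stimulus; Assay system: HEK293 cells with stable M3R and inducible RGS4; Timing: overnight RGS4 induction, 30 min dye load 37 °C, 20 min compound RT; Measured by: Fluo4-AM (2 µM) calcium-flux fluorescence, kinetic read.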
MrgX1 ag = human MrgX1 receptor agonism, primary screen | AID 588627 | MrgX1-HEK293 cells, Fluo-4 calcium fluorescence, agonist mode; stronger effect = higher value | B-score at 10 µM | 0.44% of 310,000 active;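 active means calcium response B-score plate-corrected fluorescence ratio at least 3 library SD, with starting fluorescence B-score inside 5 SD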
Target sequence (Q96LB2 whole entry, looked up): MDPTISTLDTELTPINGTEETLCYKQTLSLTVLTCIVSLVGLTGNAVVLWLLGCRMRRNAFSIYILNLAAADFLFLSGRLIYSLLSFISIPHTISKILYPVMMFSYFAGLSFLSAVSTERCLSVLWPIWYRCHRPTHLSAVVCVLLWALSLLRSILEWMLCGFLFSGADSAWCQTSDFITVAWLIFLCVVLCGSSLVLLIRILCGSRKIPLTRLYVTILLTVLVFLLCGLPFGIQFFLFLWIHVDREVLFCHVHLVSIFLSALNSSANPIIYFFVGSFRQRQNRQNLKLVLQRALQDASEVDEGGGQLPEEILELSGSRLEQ
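Test system: Stable human MrgX1 HEK293 cell line | Schedule: Overnight plating before 1 h dye loading | Read-out basis: Baseline-normalised fluorescence change ratio, B-scored | Detection: Kinetic calcium dye fluorescence, Fluo-4 NW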
RGS4 inh = inhibitors of human RGS4; P49798; HEK293 M3R/RGS4 inducible, Fluo-4 calcium flux; stronger effect = higher value; triggered by carbachol at its EC20; B-score at 10 µM; 0.45% of 310,000 active; AID 463165;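 active means B-score, a plate-corrected calcium signal, over three deviations above library mean, with baseline fluorescence within five deviations of library mean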;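 further: RGS4 expression induced by doxycycline in cells with stable M3 receptor; B-score is computed from the integrated fluorescence ratio over baseline after carbachol; higher B-score means a larger calcium signal and so more RGS4 inhibition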
Target sequence (P49798 whole entry, looked up): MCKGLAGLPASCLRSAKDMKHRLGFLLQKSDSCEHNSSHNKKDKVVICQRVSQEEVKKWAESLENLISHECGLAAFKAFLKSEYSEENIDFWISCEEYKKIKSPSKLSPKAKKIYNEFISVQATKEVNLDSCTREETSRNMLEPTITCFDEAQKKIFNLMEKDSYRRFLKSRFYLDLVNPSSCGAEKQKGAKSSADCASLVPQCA
MrgX1 PAM = human MrgX1 positive allosteric modulation, primary screen | Q96LB2 | MrgX1-HEK293, Fluo-4 calcium flux, FDSS; stronger effect = higher value | B-score at 10 µM | 0.63% of 310,000 active;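 active means plate-corrected calcium response at least 3 library SD above typical, normal starting fluorescence, not activating the receptor alone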;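 further: compound read alongside a low EC10 to EC30 dose of BAM8-22 agonist; peak minus trough fluorescence over baseline measured at the second addition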
MrgX1 antagonist = human MrgX1 receptor antagonism, primary screen; Q96LB2; MRGX1-HEK293 calcium flux, Fluo-4, BAM8-22 antagonism; stronger effect = lower value; B-score at 10 µM; 1.3% of 310,000 active; AID 588676;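 active means calcium-response B-score plate-corrected more than 3 library SD below zero, starting fluorescence within 5 deviations, no agonist response on first addition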;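 further: peak minus trough fluorescence over baseline after final BAM8-22 challenge near maximal dose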
Numbers stand for hits; – = inactive; · = no result shown. Compounds with a hit are over-represented: about 3.5% of the library has one in this group of screens.

SMILES | RGS4 act | MrgX1 ag | RGS4 inh | MrgX1 PAM | MrgX1 antagonist
Cc1ncc(CO)c2c1Oc1nc(-c3ccccc3)nc(SCC(=O)N(C)c3ccccc3)c1C2 | -8.1 | – | – | 10 | –
CC(=O)Nc1ccc(S(=O)(=O)N2CCCC(C(=O)O)C2)cc1 (centres undefined) | – | – | – | – | –
O=C(NNC1=C(C(=O)C(F)(F)F)CCC1)c1ccccc1O | – | – | – | – | –
COc1ccccc1NS(=O)(=O)c1cccc(C(=O)NCC(c2ccccc2OC)N2CCCC2)c1 (centres undefined) | – | – | – | – | -5.73
Cc1ccc(/C=N/NC(=O)c2cccc(S(=O)(=O)Nc3ccccc3Cl)c2)s1 | – | – | – | 10.6 | –
CN1CCN(/N=C/c2ccc(-c3ccc([N+](=O)[O-])cc3Cl)o2)CC1 | – | – | – | – | -4.6
O=C(O/N=C1/CCSc2ccccc21)c1ccccc1 | – | – | – | 8.9 | –
CCN(Cc1ccc(C#CCCO)cc1)CC1CCCN(CCc2cccc(OC)c2)C1 (centres undefined) | -7 | – | – | – | –
CC(C)CCN1C(=O)c2ccc(C(=O)Nc3ccccc3C(=O)O)cc2C1=O | -7.09 | – | – | – | –
COCCN1Cc2cccc(C(=O)Nc3cccnc3)c2C1=O | · | – | · | – | –
Cc1cc(/C=C\c2ccc3cc(N(C)C)ccc3[n+]2C)c(C)n1-c1ccccc1 | · | – | · | – | -9.7
C/C(=N\NC(=S)NCc1ccccc1)c1ccccc1 | – | – | – | – | –
CC(=O)c1ccc(OCCCC(=O)Nc2cc(Cl)ccc2-n2cncn2)cc1 | – | – | – | – | –
COc1ccccc1N(CC(=O)N1CCCCCC1)S(=O)(=O)c1ccc(C)cc1 | – | – | – | – | –
O=C(N/N=C/c1ccc(O)cc1)c1ccc(COc2cc(Cl)ccc2Cl)o1 | – | – | – | – | -5.2
O=C1C2C3c4ccccc4C(c4ccccc43)C2C(=O)N1CN1CCOCC1 (centres undefined) | – | – | – | – | –
COc1ccccc1N1CCN(C(=O)c2cc3c(C)nc4ccccc4c3o2)CC1 | -7.4 | – | – | – | –
Cc1ccc(C(=O)Nc2ccccc2Oc2ccccc2)o1 | – | – | – | – | -4.5
Cc1cc(NC(=O)C(C)C)ncc1NC(=O)Cc1ccccc1 | – | – | – | – | –
Cc1c(CCOC(=O)c2ccccc2)sc[n+]1CC(=O)c1ccc(Br)cc1 | -7.9 | – | – | – | –
COc1ccc(C(=O)/C=C2/C(=O)Nc3ccccc32)c(OC)c1 | – | – | – | – | –
Cc1ccc(-c2nc(Nc3cccc(C)c3)sc2CC(=O)O)cc1 | – | – | – | – | –
Cc1ccc(SCc2cc(-c3ccc(Cl)cc3)on2)cc1 | -7.58 | – | – | – | –
CCOc1ccccc1NC(=O)C(C)SCc1ccccc1 (centres undefined) | – | – | – | – | –
Cc1cccc2c1N(CCCOc1ccc(C(C)(C)C)cc1)C(=O)C2=O | – | – | – | – | –
SMILES | RGS4 act | MrgX1 ag | RGS4 inh | MrgX1 PAM | MrgX1 antagonist
CC1=NCCN1S(=O)(=O)c1ccccc1[N+](=O)[O-] | – | – | – | – | –
Cc1cc(Cl)ccc1OCC(=O)NN1C(=O)C2C3C=CC(C3)C2C1=O (centres undefined) | – | – | – | – | -6.1
O=C1O/C(=C\c2ccccc2)c2ccccc21 | – | – | – | – | –
CCN(CC)c1ccc(NC(=O)COc2ccc(N(C)S(=O)(=O)c3cccs3)cc2)cc1 | – | – | – | 7.95 | –
NNc1ncnc2c1cnn2-c1ccccc1 | – | – | – | – | –
Cc1ccc(N=C/C(C(=O)C(F)(F)F)=C(\O)c2ccco2)cc1Cl | – | – | – | – | –
CCN(CC)CCn1c(=S)[nH]c2cc(C(=O)N3CC=C(c4ccccc4)CC3)ccc2c1=O | – | – | – | 8.5 | –
O=C(NC(=S)N(CCc1ccccc1)CCc1ccccc1)c1ccco1 | – | – | – | – | –
Cc1nc2ccccc2c2oc(C(=O)N3CC(C)CC(C)C3)cc12 (centres undefined) | – | – | – | – | –
O=C(NC(=S)Nc1ccc(CN2CCCCC2)cc1)c1cccc(OCc2ccccc2)c1 | -7.45 | – | – | – | –
CC(C)CCC(CC(C)O)c1n[nH]c(=S)n1-c1ccccc1 (centres undefined) | – | – | – | – | -4.9
COc1cccc(C(=O)C2CCCN(CC3=Cc4cc(OC)ccc4OC3)C2)c1 (centres undefined) | -7.04 | – | – | – | –
O=C(COc1ccc(Cl)cc1Cl)NNC(=S)NCc1ccco1 | -7.1 | – | – | 13 | –
Cc1nn(CCCC(=O)NC2CCC(C)CC2)c(=O)c2nn(-c3ccccc3)c(C)c12 (centres undefined) | – | – | – | – | –
CCCCOC(=O)C(NC(=O)c1ccccc1)=C(C)C | – | – | – | – | –
COc1cc2c(cc1OC)CN(C(=O)CN1CCN(S(=O)(=O)c3ccc(C)c(C)c3)CC1)CC2 | – | – | – | – | –
O=C(NCc1cnc2ccccn12)C1CCC(=O)N(Cc2ccccc2F)C1 (centres undefined) | – | – | – | – | –
CCCCONc1ncnc2nonc12 | – | – | – | – | –
COc1ccc(OC)c(-c2csc(NC(=O)CN3C(=O)C4CCCCC4C3=O)n2)c1 (centres undefined) | – | – | – | – | –
COc1cc(/C=N/NC(N)=S)ccc1OCC(=O)Nc1ccc(C)cc1 | – | – | – | – | -5.5
C/C(=N\N=C1\NC(=O)C(CC(=O)Nc2ccc(Cl)cc2)S1)c1ccco1 (centres undefined) | – | – | – | – | –
CCOC(=O)C1(Cc2ccccc2C)CCCN(C(=O)c2ccccn2)C1 (centres undefined) | – | – | – | – | –
CCOc1ccc(NC(=O)c2ccc(-n3cccn3)nc2)cc1 | – | – | – | – | –
COc1ccccc1C(CNC(=O)c1cccc(S(=O)(=O)Nc2ccc(C)cc2)c1)N1CCCC1 (centres undefined) | – | – | – | – | –
O=C(NC(=S)Nc1cccnc1Cl)c1ccc(Cl)cc1 | – | – | – | 9.5 | –
SMILES | RGS4 act | MrgX1 ag | RGS4 inh | MrgX1 PAM | MrgX1 antagonist
CC1=C(C(=O)c2ccccc2)C(c2ccc(O)cc2)NC(=S)N1 (centres undefined) | – | – | – | – | –
CC(CN1CCCCC1)C(=O)NNC(=O)C12CC3CC(CC(C3)C1)C2 (centres undefined) | – | – | – | 7.64 | –
Cc1cc2n(c1)CCn1c(C)ccc1-2 | – | – | – | – | -4.6
CCOC(=O)C(=O)NNc1ccc(C)cc1 | – | – | – | – | -9.02
Cc1ccc(-n2c3nc(=O)[nH]c(=O)c-3cc3cc([N+](=O)[O-])ccc32)cc1 | – | 52.8 | – | – | –
CN(c1ccccc1)P(=O)(N(C)c1ccccc1)N(C)c1ccccc1 | -11 | – | – | – | –
CC1=C(C)CC(C(=O)Nc2nccs2)C(C(=O)O)C1 (centres undefined) | – | – | – | – | –
